This is an account of results in ChEMBL document CHEMBL4387722.

pEC50, pIC50: −log10 of the molar value.

The target in series [1] is T1, Phosphotyrosine protein phosphatase (Mycobacterium tuberculosis, UniProt A0A045ISB3).
T1 sequence (A0A045ISB3 whole entry): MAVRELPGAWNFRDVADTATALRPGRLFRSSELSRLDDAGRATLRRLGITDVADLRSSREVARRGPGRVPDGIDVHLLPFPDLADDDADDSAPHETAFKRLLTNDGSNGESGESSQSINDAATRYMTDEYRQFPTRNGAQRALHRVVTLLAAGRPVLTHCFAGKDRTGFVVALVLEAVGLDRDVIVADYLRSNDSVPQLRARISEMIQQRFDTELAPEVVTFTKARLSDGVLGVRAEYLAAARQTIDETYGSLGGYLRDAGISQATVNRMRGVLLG
As to the kind of experiment: Inhibition of Mycobacterium tuberculosis His-tagged PtpB expressed in Escherichia coli Rosetta 2 (DE3) using pNPP as substrate after 30 mins by spectrophotometric method.

In series [2] the target is HSP60/HSP10 (Homo sapiens, UniProt P10809). As to the kind of experiment: Inhibition of human HSP60 expressed in Escherichia coli Rosetta 2(DE3)/human HSP10 expressed in Escherichia coli Rosetta 2(DE3) pLysS cells assessed as reduction in HSP60/HSP10-mediated denatured pig heart mitochondrial MDH refolding by measuring MDH enzyme activity using sodium mesoxalate as substrate after 40 to 60 mins by spectrometric analysis.
Sequence of HSP60/HSP10 (P10809 whole entry): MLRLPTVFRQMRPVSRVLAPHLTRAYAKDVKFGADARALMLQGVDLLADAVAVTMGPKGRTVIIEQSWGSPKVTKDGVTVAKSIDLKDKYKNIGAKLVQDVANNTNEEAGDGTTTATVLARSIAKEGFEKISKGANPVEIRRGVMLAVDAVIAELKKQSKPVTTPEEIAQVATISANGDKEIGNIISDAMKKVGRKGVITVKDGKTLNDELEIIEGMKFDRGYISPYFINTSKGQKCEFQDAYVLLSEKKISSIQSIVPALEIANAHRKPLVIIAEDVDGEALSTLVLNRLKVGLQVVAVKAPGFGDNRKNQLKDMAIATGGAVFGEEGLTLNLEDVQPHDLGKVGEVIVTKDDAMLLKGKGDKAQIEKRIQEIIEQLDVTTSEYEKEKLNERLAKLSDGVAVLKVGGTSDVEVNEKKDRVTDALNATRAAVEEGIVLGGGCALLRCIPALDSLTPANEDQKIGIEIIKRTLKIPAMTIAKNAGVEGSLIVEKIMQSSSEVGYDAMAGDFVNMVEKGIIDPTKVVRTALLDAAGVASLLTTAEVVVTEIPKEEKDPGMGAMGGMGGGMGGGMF
Sequence of HSP60/HSP10 (P61604 whole entry, further chain): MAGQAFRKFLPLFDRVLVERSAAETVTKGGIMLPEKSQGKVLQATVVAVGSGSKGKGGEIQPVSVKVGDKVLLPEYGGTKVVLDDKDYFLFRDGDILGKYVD

Series [3] deals with T2, Tyrosine-protein phosphatase non-receptor type 5 (Homo sapiens, UniProt P54829).
T2 sequence (P54829 whole entry): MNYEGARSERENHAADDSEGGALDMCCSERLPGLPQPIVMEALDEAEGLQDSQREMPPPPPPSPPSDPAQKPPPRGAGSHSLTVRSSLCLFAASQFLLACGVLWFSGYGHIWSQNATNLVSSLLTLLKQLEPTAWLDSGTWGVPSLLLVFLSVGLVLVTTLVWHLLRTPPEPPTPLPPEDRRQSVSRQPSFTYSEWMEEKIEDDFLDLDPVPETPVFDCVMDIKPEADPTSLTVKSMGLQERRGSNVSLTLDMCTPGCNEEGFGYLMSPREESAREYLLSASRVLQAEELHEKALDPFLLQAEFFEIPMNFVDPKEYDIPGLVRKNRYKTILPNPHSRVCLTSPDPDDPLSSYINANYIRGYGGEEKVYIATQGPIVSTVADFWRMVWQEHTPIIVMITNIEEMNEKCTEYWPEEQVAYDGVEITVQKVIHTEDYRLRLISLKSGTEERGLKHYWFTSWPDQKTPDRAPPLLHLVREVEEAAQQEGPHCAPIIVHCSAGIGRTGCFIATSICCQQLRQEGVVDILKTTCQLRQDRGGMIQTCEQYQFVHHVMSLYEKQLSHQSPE
As to the kind of experiment: Inhibition of human PTPN5 expressed in Escherichia coli Rosetta 2 (DE3) using pNPP as substrate after 45 mins by spectrophotometric method.

The nature of series [4]: Cytotoxicity against human HEK293 cells assessed as reduction in cell viability after 48 hrs by Alamar blue assay. The class given is cell-based. The method, boiled down:
(§1)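 Alamar Blue viability read-out. Human liver (THLE-3) and kidney (HEK 293) cells incubated with compound for 48 h. Tested in dose-response to derive CC50.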

The target of series [5] is T3, Tyrosine-protein phosphatase non-receptor type 1 (Homo sapiens, UniProt P18031).
T3 sequence (P18031 whole entry): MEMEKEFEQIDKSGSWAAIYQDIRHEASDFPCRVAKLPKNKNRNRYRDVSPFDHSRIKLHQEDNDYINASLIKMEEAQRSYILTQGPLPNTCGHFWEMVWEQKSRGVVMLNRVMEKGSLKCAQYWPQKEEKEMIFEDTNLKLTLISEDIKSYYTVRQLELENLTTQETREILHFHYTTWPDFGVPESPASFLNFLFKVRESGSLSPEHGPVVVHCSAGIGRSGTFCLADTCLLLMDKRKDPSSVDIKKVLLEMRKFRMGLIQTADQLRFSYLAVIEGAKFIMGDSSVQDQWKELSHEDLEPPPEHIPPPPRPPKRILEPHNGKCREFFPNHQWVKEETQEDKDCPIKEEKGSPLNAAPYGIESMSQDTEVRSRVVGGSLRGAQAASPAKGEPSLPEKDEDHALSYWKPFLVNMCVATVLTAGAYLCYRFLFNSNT
As to the kind of experiment: Inhibition of human PTPN1 expressed in Escherichia coli Rosetta 2 (DE3) using pNPP as substrate after 45 mins by spectrophotometric method.

The target of series [6] is T4, Malate dehydrogenase, mitochondrial (Sus scrofa, UniProt P00346).
T4 sequence (P00346 whole entry): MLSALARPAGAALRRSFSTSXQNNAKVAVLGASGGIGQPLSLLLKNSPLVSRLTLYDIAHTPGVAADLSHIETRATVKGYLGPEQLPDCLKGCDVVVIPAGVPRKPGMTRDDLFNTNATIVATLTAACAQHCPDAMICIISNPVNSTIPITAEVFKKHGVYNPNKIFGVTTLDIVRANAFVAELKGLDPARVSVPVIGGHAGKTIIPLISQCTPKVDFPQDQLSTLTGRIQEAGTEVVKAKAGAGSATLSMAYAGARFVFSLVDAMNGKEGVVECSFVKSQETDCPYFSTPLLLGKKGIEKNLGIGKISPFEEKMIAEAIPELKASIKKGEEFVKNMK
As to the kind of experiment: Inhibition of refolded pig heart mitochondrial MDH preincubated with Escherichia coli GroEL/GroES for 45 mins using sodium mesoxalate as substrate followed by compound addition and measured after 20 to 30 mins by spectrometric analysis.

The target in series [7] is T5, Tyrosine-protein phosphatase non-receptor type 2 (Homo sapiens, UniProt P17706).
T5 sequence (P17706 whole entry): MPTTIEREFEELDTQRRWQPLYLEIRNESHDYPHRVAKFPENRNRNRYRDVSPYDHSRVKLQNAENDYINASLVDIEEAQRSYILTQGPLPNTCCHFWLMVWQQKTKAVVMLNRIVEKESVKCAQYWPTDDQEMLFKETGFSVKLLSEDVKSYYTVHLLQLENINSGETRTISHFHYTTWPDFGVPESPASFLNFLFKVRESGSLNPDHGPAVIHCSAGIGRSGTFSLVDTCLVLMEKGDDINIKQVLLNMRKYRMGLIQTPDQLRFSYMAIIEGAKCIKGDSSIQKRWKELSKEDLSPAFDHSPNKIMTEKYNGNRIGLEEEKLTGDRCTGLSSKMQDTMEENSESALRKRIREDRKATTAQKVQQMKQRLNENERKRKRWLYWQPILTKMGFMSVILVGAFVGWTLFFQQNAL
As to the kind of experiment: Inhibition of human PTPN2 expressed in Escherichia coli Rosetta 2 (DE3) using pNPP as substrate after 45 mins by spectrophotometric method.

Series [8] deals with Mycobacterium tuberculosis. As to the kind of experiment: Antitubercular activity against Mycobacterium tuberculosis H37Rv after 5 days at 200 uM relative to control. The class given is functional. The settings on record: 120 h. In outline: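 M. tuberculosis grown in liquid culture with compound at a fixed 200 μM for 5 days. Growth inhibition expressed as percent of control.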

Series [9] can be described thus: Cytotoxicity against human THLE3 cells assessed as reduction in cell viability after 48 hrs by Alamar blue assay. The class given is cell-based. The method, boiled down: as §1
Series [10] can be described thus: Inhibition of refolded rhodanese (unknown origin) preincubated with Escherichia coli GroEL/GroES for 60 mins by measuring rhodanese enzyme activity followed by compound addition by Fe(SCN)3 dye based spectrometric analysis. Further details: species or system Homo sapiens.
The subject of series [11] is Mycobacterium tuberculosis. As to the kind of experiment: Antitubercular activity against Mycobacterium tuberculosis H37Rv after 5 days. The class given is functional, organism-based. The settings on record: 120 h.

Regarding `CS(=O)(=O)Nc1ccc2oc(-c3ccccc3)nc2c1`, the pIC50 in [1] is less than 4.00; in series [2], less than 4.00; in series [3], less than 4.00; in series [5] it was less than 4.00; in [6] it was less than 4.20; in series [7] it was less than 4.00. In series [10], this molecule had a pIC50 of less than 4.00. The CC50 at 48 h in [4] and in series [9] was greater than 100 µM throughout. In [8], this molecule returned an inhibition at 200 µM of 6%.

Turning to `O=S(=O)(Nc1ccc2oc(-c3ccccc3)nc2c1)c1ccc(O)cc1`, the pIC50 in series [1] was 4.01; in series [2] it was 4.06; in series [3], 4.08; in series [5] it was 4.04; in series [6], less than 4.20; in series [7], less than 4.00. In series [10], this molecule had a pIC50 of less than 4.00. The CC50 at 48 h in [4] and in [9] was greater than 100 µM throughout. In addition, the inhibition at 200 µM in series [8] came out at 9%.

As for `O=S(=O)(Nc1ccc(-c2nc3cc(NS(=O)(=O)c4ccccc4Br)ccc3o2)cc1)c1ccccc1Br`, the pIC50 in series [1] is 4.70; in series [3], 4.51; in series [5], 4.62; in [7], 4.55. For the same molecule, the pEC50 in series [11] was less than 3.70. Besides, in series [8], the inhibition at 200 µM came out at 50%.

`Nc1ccccc1S(=O)(=O)Nc1ccc(-c2nc3cc(NS(=O)(=O)c4ccccc4N)ccc3o2)cc1`: the pIC50 in [1] was 4.77; in series [3], 4.29; in series [5], 4.47; in [7], 4.60. The same molecule gave a pEC50 in [11] of less than 3.70. The molecule further gave an inhibition at 200 µM in series [8] of 58%.

Consider `Nc1ccc(S(=O)(=O)Nc2ccc(-c3nc4cc(NS(=O)(=O)c5ccc(N)cc5)ccc4o3)cc2)cc1`, for which the pIC50 in series [1] was 4.80; in series [3], 4.39; in [5], 4.57; in series [7], 4.49. The same molecule showed a pEC50 in series [11] of less than 3.70. In series [8], this molecule showed an inhibition at 200 µM of 51%.

On to `N#Cc1cccc(S(=O)(=O)Nc2ccc(-c3nc4cc(NS(=O)(=O)c5cccc(C#N)c5)ccc4o3)cc2)c1`, for which the pIC50 in series [1] was 4.48; in series [3] it was 4.36; in series [5], 4.43; in [7], 4.32. The same molecule showed a negative-log EC50 (pEC50) in series [11] of less than 3.70. In series [8], this molecule displayed an inhibition at 200 µM of 65%.

Consider `COc1ccccc1S(=O)(=O)Nc1ccc(-c2nc3ccccc3o2)cc1`, for which the pIC50 in [1] is 4.23; in series [2] it was less than 4.00; in series [3] it was 4.36; in series [5] it was 4.27; in series [6] it was less than 4.20; in [7], 4.28. Further, the pIC50 in series [10] is less than 4.00. Also, the CC50 at 48 h in [4] and in series [9] was greater than 100 µM in each case. In [8], this molecule returned an inhibition at 200 µM of 0%.

With `O=S(=O)(Nc1ccc2oc(-c3ccccc3)nc2c1)c1ccc(F)c(C(F)(F)F)c1`, the pIC50 in series [1] was 4.34; in [2] it was 4.16; in series [3], 4.59; in series [5] it was 4.12; in [6] it was less than 4.20; in series [7] it was 4.41. In [10], this molecule had a pIC50 of less than 4.00. In addition, the results for the CC50 at 48 h in series [4] and in [9] were greater than 100 µM and 55 µM, respectively. The inhibition at 200 µM in series [8] is 23%.

Turning to `O=S(=O)(Nc1ccc2oc(-c3ccccc3)nc2c1)c1cccc(Cl)c1`, the pIC50 is less than 4.00 in [1]; less than 4.00 in [2]; less than 4.00 in series [3]; 4.06 in [5]; less than 4.20 in [6]; 4.29 in series [7]. The same molecule showed a pIC50 in series [10] of less than 4.00. The CC50 at 48 h was determined as 70 µM in series [4] and 45 µM in series [9]. In series [8], this molecule showed an inhibition at 200 µM of 45%.

In the case of `O=S(=O)(Nc1ccc2oc(-c3ccccc3)nc2c1)c1ccccc1O`, the pIC50 in series [1] was 4.01; in series [2] it was 4.07; in series [3] it was 4.17; in [5], 4.12; in series [6], less than 4.20; in [7], less than 4.00. This molecule also gave a pIC50 in [10] of less than 4.00. Besides, the CC50 at 48 h in series [4] was 33 µM; in [9] it was 32 µM. Besides, the inhibition at 200 µM in [8] came out at 18%.
